Consider 47 sequences from the EternaBench riboswitch data.

This data set has as its system MS2 coat protein. The data set is described as follows: apparent Kd, MS2 coat protein; higher = weaker binding; RNA-MaP array. The procedure, abridged:
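The designed RNAs, transcribed from sequenced DNA templates on an Illumina sequencing chip, were incubated with fluorescently labeled MS2 coat protein at room temperature. Protein ranged from 1.5 nM to 3 μM, with 0.8–1.5 h incubation at the lowest and 10–20 min at the highest concentrations, in Tris-HCl pH 7.5 buffer with KCl, MgCl2, BSA, DTT, tRNA and Tween20, with or without input ligand. The median of per-cluster binding-curve fits gives the apparent Kd, and designs measured on fewer than 10 clusters were excluded.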

Where [1] appears, read: designed as: ON switch for flavin mononucleotide, no ligand.
Setting [2] is: ligand present: flavin mononucleotide, designed as: ON switch for flavin mononucleotide.
The mark [3] stands for this setting: designed as: OFF switch for flavin mononucleotide, no ligand.
The mark [4] stands for this setting: ligand present: flavin mononucleotide, designed as: OFF switch for flavin mononucleotide.
Setting [5] is: designed as: ON switch for tryptophan, no ligand.
[6] abbreviates: ligand present: tryptophan, designed as: ON switch for tryptophan.

As usually defined, the apparent Kd is the concentration giving half-maximal binding under the conditions of the assay. “AUGCCACUUAAGAAGGCGGCGUGAUGCUUAGCGUUGAGACAUGAGGAUCACCCAUGUGACGUACCCGAGGAUAUUAAUGGAAUC”: the “apparent Kd” value under setting [1] is 17 nM and the “apparent Kd” value under setting [2] came to 11.7 nM.
As to “UCGUGCAGUGAGGAUAUCCCGAAGGCUUCCAUUGGAGAAGGCACUACAUGAGGAUCACCCAUGUGGCUUGAUAA”, the “apparent Kd” value turned out to be 44 nM under setting [3] and 56.5 nM under setting [4].
For the sequence “UAUCACUGGCAGAAGGUUCUCGGAAGCGAUGGUACUCUAUACAUGAGGAUCACCCAUGUCUACGGAAAGGAUAUGCCAUUGCGA”, the “apparent Kd” value runs as follows: under setting [3], 70 nM; under setting [4], 176 nM.
With “CAUUCACUAACUCCACAUGAGGAUCACCCAUGUUGAGGUCCGAGAAGGUGCACUACGUGGGAGCGCAAGGAUAUCGCCUAGUAA”, the “apparent Kd” value came to 9.84 nM under setting [1] and 7.64 nM under setting [2].
For the sequence “UGACUGUGUGAGAAGGUGUUCCGCGCCCGGCCACAAGGAUAUCACAACGCUGCCCUACAUGAGGAUCACCCAUGUGAUUGCUAC”, the “apparent Kd” value runs as follows: under setting [1], 29.5 nM; under setting [2], 25.8 nM.
For “GACCACAUGAGGAUCACCCAUGUCUUGGUCCGAGGACCGGUACGGCCGCCACUCGAGAGCCGUACAAAUAAACGGAGUGCCAUCA”, the “apparent Kd” value under setting [5] stood at 15.9 nM and the “apparent Kd” value under setting [6] was 13.5 nM.
On to “AUUUAAAAGUUAGGAUAUCUCAUCAGCUCAAUAGAUGACAUGAGGAUCACCCAUGUGACCAAAGGAGAGAAGGAACUCAUAAUG”, for which the “apparent Kd” value runs as follows: under setting [3], 65.1 nM; under setting [4], 31.4 nM.
In the case of “GGAUGUAGACAGGAUAUUGCCAUUCCAAUGCGCCAAGAAGGGUCUACAUGAGGAUCACCCAUGUAAAGAAUAGG”, the “apparent Kd” value came out at 207 nM under setting [3] and 106 nM under setting [4].
Consider “CAAAACAUGAGGAUCACCCAUGUAGAUACGUGAAAAUUAUGGGAGGAUAUACAAUAGGACUGUAUGAAGAAGGCCCGAAAGCCA”, for which the “apparent Kd” value is, setting by setting: under setting [1], 20 nM; under setting [2], 18.5 nM.
Consider “GUCUCCUGAGAGAAGGCUCGCUCCGAGGAAUAGAGAGGAUAUCUACAUGAGGAUCACCCAUGUUGCCGAGGGAAAUGCACGGGU”, for which the “apparent Kd” value runs as follows: under setting [3], 68.9 nM; under setting [4], 90.5 nM.
In the same order, the values of “CUUAACAAAGGAUAUACACAAAUGAUUAAGGUGCCGGGAAAACAUGAGGAUCACCCAUGUAGAAGGUUGUAACA” are 8.1 nM and 7.75 nM.
Regarding “CACGGAAAUCAGAAGGCGCCUACACACGCAUUGCGAGGAUAUGACCGGUCGGUCCACAUGAGGAUCACCCAUGUUAACUAACGC”, the “apparent Kd” value runs as follows: under setting [1], 16.3 nM; under setting [2], 12.2 nM.
As for “AAGUGCAGCCGAGGAUAUAUCCACACGCCAGUACCCUCUCACAUGAGGAUCACCCAUGUUACCGGAUAGAAGGCGGUUUAUUAU”, the “apparent Kd” value by setting is: under setting [3], 31.7 nM; under setting [4], 58.5 nM.
Take “CAGAACAACGAAGGAUAUGCGAAACAUGAGGAUCACCCAUGUGUGGUUUUACUCAAACACCUGUCGCAGAAGGUCGCGUAACGA”: the “apparent Kd” value was found to be 37.9 nM under setting [3] and 31.1 nM under setting [4].
For “CGUGGCAAUCAAGGAUAUCACUUCUAGAUACCGUGAGAAGGUGAGCGUCUCUGCAAAGAGCGGGACAUGAGGAUCACCCAUGUA”, the “apparent Kd” value runs as follows: under setting [1], 255 nM; under setting [2], 162 nM.
For “GCGUGGCACUGCAUACACACAUGAGGAUCACCCAUGUAUAGUAGAAGGUUCUUCAGCGGGAACAGAAAGGAUAUACUGAUAGAU”, in that order: 7.74 nM and 7.42 nM.
As to “GAAUGAAGCGAGAAGGGACCAAAUGGGCAGAAACUACAUGAGGAUCACCCAUGUAAAAUAGAUAGUCAGGAUAUCGGAAGAAAG”, the “apparent Kd” value is, setting by setting: under setting [3], 36.4 nM; under setting [4], 31.8 nM.
For “CUACCAAAUUGAGGAUAUAGCCUGGGAGAACCAAGUUCCAUGAAAUACAUGAGGAUCACCCAUGUCUAGAAGGCAACAAUGGCC”, in that order: 92.4 nM and 145 nM.
In the same order, the values of “UAUGUACAUGAGGAUCACCCAUGUUAGGAUAUAUGGCCGCGCUUUAAACACCGUGCACAUAGAAGGAACAUUUG” are 35 nM and 33.7 nM.
As to “UUUACCGACACAGAUCACUAAAACCUUGAUACCAGUCCCAGUGGCGACCCUUGGCAGCAAUAUACAUGAGGAUCACCCAUGUGCA”, the “apparent Kd” value (designed as: OFF switch for theophylline, no ligand) worked out at 14.7 nM and the “apparent Kd” value (ligand present: theophylline, designed as: OFF switch for theophylline) worked out at 16.7 nM.
For “CUUCAGGGUGCGGCCGCCACUUAUUAGGUGCUUGCGACGCCAGCACAUGAGGAUCACCCAUGUUCAAGGACCGGGCACCACCUUU”, the “apparent Kd” value was found to be 11.5 nM under setting [5] and 12.6 nM under setting [6].
Take “ACUGACUUUACGGCCGCCACUCAUUGGCACGUGUCAUGUCAACAUGAGGAUCACCCAUGUAUGAUGAGGACCGGGUAAGGGCUGC”: the “apparent Kd” value was determined as 10.9 nM (designed as: OFF switch for tryptophan, no ligand) and 12.7 nM (ligand present: tryptophan, designed as: OFF switch for tryptophan).
Take “UUGGCGUCAGGAUAUACCGGUCGAUUCACAAUGAACUCCGUACAUGAGGAUCACCCAUGUAGAAGGGACAGUGG”: the “apparent Kd” value came to 6.22 nM under setting [3] and 6.07 nM under setting [4].
Regarding “CUUGGCGCUCAGAAGGCCGUCCAUGCACGCGCUAGGACAUGAGGAUCACCCAUGUAUCUAUGGACGGAGGAUAUGAUUCUCUCG”, the “apparent Kd” value by setting is: under setting [1], 20.4 nM; under setting [2], 8.75 nM.
Regarding “CGGGCCAUCUAAGGAUAUUUGCCGGCCCGAAGACAUGAGGAUCACCCAUGUGUGAACGGAUGUCGAAAGAAGGUAGACCUGGUC”, the “apparent Kd” value stood at 300 nM under setting [1] and 206 nM under setting [2].
For “AAUCGCAAUUGAGGAUAUUGAACUGAAUUGGCCACAUGAGGAUCACCCAUGUGACCUGUCUCCGUCAAGAAGGCAAUGUGGUGG”, in that order: 5.61 nM and 4.81 nM.
As for “GUCUGAUGACAUGAGGAUCACCCAUGUUGUAGGGUUACCUUCAGAAGGGCGAACUCGUAUAGAGCGCAGGAUAUGAAUCAAAGA”, the “apparent Kd” value under setting [1] is 29.5 nM and the “apparent Kd” value under setting [2] came out at 11.9 nM.
In the same order, the values of “UAGCAAUUACAUGAGGAUCACCCAUGUCUAUCGCAGAACAAGCAGGAUAUAGUGACACGACUCCGCUAGAAGGGCUCCUCUGUU” are 62.4 nM and 55.3 nM.
Consider “GUUAUCUCAUGUUCGACGGACAUGAGGAUCACCCAUGUACCUUAGGAUAUUGAUGAAAUAUGGCGCAAGAAGGAAGGUAACGCU”, for which the “apparent Kd” value stood at 6.47 nM under setting [3] and 7.52 nM under setting [4].
For the sequence “CCGCGUGCGGAAGGAUAUAUCCUAUGUUAGGAAAAUAACACAUGAGGAUCACCCAUGUCGAAGAGAUAGAAGGUCCGACAUACA”, the “apparent Kd” value stood at 29.5 nM under setting [1] and 14 nM under setting [2].
As to “CCGCGCACUGGAGGAUAUAAUCGAACAUGAGGAUCACCCAUGUUAGACGUGGUACGAGCGUUCCAUUAGAAGGCCACUCUGCGU”, the “apparent Kd” value under setting [3] worked out at 27.1 nM and the “apparent Kd” value under setting [4] worked out at 52.8 nM.
On to “CUUUUACAUGAGGAUCACCCAUGUUGUACAGGGUUAGGAUAUCUUAAUGUUAAGUUAAUGAGAGAAGGAACAGUCA”, for which the “apparent Kd” value by setting is: under setting [1], 149 nM; under setting [2], 94.8 nM.
In the case of “GAACUGUGAGGAUAUACAUGAGGAUCACCCAUGUUUGUGUUGGCACGCACUCGGGCAAGUAGAAGGCACAGAUG”, the “apparent Kd” value runs as follows: under setting [3], 44 nM; under setting [4], 73.7 nM.
As for “GCUGCACAUUCGGCCGCCACUGCUGUUACAGGAAGCUAUAGCUCACAUGAGGAUCACCCAUGUCCCAGGACCGGGAAAGUAUGGA”, the “apparent Kd” value came out at 72.9 nM under setting [5] and 65.9 nM under setting [6].
For “AGAUCCUUGGUCAGGAUAUCCAAUAAAGCCGUUUGGGAGAAGGGACAUGAGGAUCACCCAUGUAAAUUGACCAC”, the “apparent Kd” value reads like this: under setting [3], 12.2 nM; under setting [4], 32.3 nM.
On to “CUGUGAGUAGGAUAUGAUCACAAGUACAUGAGGAUCACCCAUGUGUGGCUCUGUACCGCCUCAGAAGGACUCGUCU”, for which the “apparent Kd” value is, setting by setting: under setting [3], 28 nM; under setting [4], 94.8 nM.
On to “UUAUAAGAGAUAGGAUAUUCCGACAAAAUCGAUGAAGAAGGAUCACUCAAAACAUGAGGAUCACCCAUGUAUAUAACAAAUGUU”, for which the “apparent Kd” value is, setting by setting: under setting [1], 57.5 nM; under setting [2], 25.4 nM.
In the same order, the values of “AAAGGAUUCAAGAAGGUACCCUAACAUGAGGAUCACCCAUGUCUCGGUGGCAUCAAGGUACCUGGUAAGGAUAUUGCAACCACU” are 39.4 nM and 33.2 nM.
For “CAGUUACAUGAGGAUCACCCAUGUUUUUAACGCAGAGGAUAUCCGGUGGUUAAUGGCUCAGGAGAAGGCUGUGGUC”, in that order: 16.3 nM and 9.37 nM.
For the sequence “GUCCUCGAAGGAUAUAUUGGAAAUUACAUGAGGAUCACCCAUGUCUCGUAGUAUAGCACGAUAGAAGGUCGGAAGA”, the “apparent Kd” value is, setting by setting: under setting [3], 36.1 nM; under setting [4], 24.6 nM.
In the same order, the values of “AACAUGAGGAUCACCCAUGUUUCAGAUCCUCUCUGGUUCAAGUAGGAUAUGUGUGAUACGGAAGUACAGAAGGACUCCGGAGCA” are 38.4 nM and 29.5 nM.
As to “ACAGGUAGAGGAUAUCGUGAAAGUCACAUGAGGAUCACCCAUGUGGUAAGCAUGUACGCCCGAGAAGGCUAACCGC”, the “apparent Kd” value by setting is: under setting [3], 7.57 nM; under setting [4], 12.4 nM.
As for “ACAAAGACAGGAUAUACAAAUUACAACUAAUCAAGGAAAAGACAUGAGGAUCACCCAUGUAGAAGGGUCAAUAA”, the “apparent Kd” value by setting is: under setting [3], 26.9 nM; under setting [4], 20.5 nM.
“GCGAAGCAAGGAUAUGCCCGGCGAUACAUGAGGAUCACCCAUGUGAUGUAGUUAGUUGUAGCAGAAGGUGCGCGAU”: the “apparent Kd” value under setting [3] is 17.6 nM and the “apparent Kd” value under setting [4] worked out at 11.4 nM.
With “AAGGUGCACGCUCAGGAUAUAUUCCAGGUUACAUGAGGAUCACCCAUGUAGGGUUGAAGAAGGACAUAGAAGGGAGCCUACUUGGC”, the “apparent Kd” value is 32.6 nM under setting [1] and 21.6 nM under setting [2].
As for “CCUUAUUCAUAGAAGGAGUUCAUCCUACGUGGACUAGGAUAUAUAUUCGACAUGAGGAUCACCCAUGUAUCUGAGAUCGUGGUA”, the “apparent Kd” value under setting [3] was determined as 29.3 nM and the “apparent Kd” value under setting [4] worked out at 26.2 nM.
With “GCUGACCAGGAGAAGGGAUACGGUCUCCUUGUGGAAAUGAACAUGAGGAUCACCCAUGUAUUAGAUCAGGAUAUCCAAUGGAGG”, the “apparent Kd” value was 13.4 nM under setting [3] and 14.4 nM under setting [4].
